Screening data from PubChem BioAssay.
CHOP inhibitor – CHOP inhibition in unfolded protein response. CHO-K1 CHOP-promoter luciferase, tunicamycin-induced, 15-18 h. inhibition, % at 10 µM. hit rate 3.8% among 220,000;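 active means compounds that reduced the stress-induced luciferase reporter signal by more than about 70% of percent inhibition, limit read from the data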
UPR CHOP act – activators of apoptotic arm of unfolded protein response (CHOP); CHO-CHOP luciferase reporter, UPR activation, luminescence; percent of tunicamycin response over DMSO baseline; hit rate 0.34% among 330,000; activation, % at 10 µM;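 active means at 10 µM dose, activation of 40% or more, normalized to positive control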
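Dosing – one dose, 10 µM in 0.5% DMSO · System – CHO-CHOP cells, stable luciferase reporter of PERK-eIF2a-CHOP signalling · Input – 500 cells/well · Control set – tunicamycin 10 µg/mL final as positive, DMSO-only wells as negative · Timing – 6 h compound treatment, 37 °C · Measure – % activation vs tunicamycin · Technique – luminescence read with Steady-Glo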
XBP1 UPR activ – adaptive UPR (XBP1) activation; CHO-XBP1 luciferase reporter, IRE1-XBP1 UPR activation, luminescence; percent of tunicamycin response, DMSO as zero; activation, % at 20 µM; hit rate 0.33% among 330,000;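 active means versus positive control, 20 µM dose yields 30% or more activation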
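Assay system: IRE1-XBP1 luciferase reporter CHO line. Input: 1000 cells/well. Buffer or medium: F12 with 10% serum. Doses: 20 µM, 1% DMSO. Times: overnight seeding at 37 °C, 6 h compound treatment at 37 °C. Technique: Steady-Glo luciferase glow luminescence, 10 min after reagent addition.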
Bfl-1 A1 inh – inhibitors of the anti-apoptotic protein A1, read as caspase activation | MEF A1-2A-BIM cells, Caspase-Glo 3/7 luminescence, 3 h; percent of clofoctol response, vehicle zero | caspase activation, % (concentration not given with the values) | hit rate 0.066% among 330,000 | AID 2462;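 active means over half of replicate activation scores above 10%, or exactly half above 10 with the replicate mean above 10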
Hits are given with their value; i = inactive; nt = no result shown. Shown is part of a subset that was picked to be rich in hits.

SMILES | CHOP inhibitor | UPR CHOP act | XBP1 UPR activ | Bfl-1 A1 inh
O=c1cc(-c2ccccc2)nc(SCCOc2ccccc2Cl)[nH]1 | 74.4 | i | i | i
CC1(C)C(C=C(Cl)Cl)C1C(=O)N1CCN(c2ccccc2)CC1 (stereo not drawn) | 78 | i | i | i
Cc1ccc(C(C)C)c(OCc2nc(-c3nonc3N)no2)c1 | 94.7 | i | i | i
CCn1c(N)nc2c1c(=O)n(C)c(=O)n2C | i | i | i | i
COc1ccc(Oc2nccc(-c3ccc(Cl)cc3)n2)cc1 | i | i | i | i
O=C(Nc1nc2cc3c(cc2s1)OCCO3)C1=COCCO1 | 93.8 | i | i | i
Oc1ccc(Cl)cc1C1=NNC(c2cc(Br)cc3c2OCOC3)C1 (stereo not drawn) | 79 | i | i | i
CCOC(=O)c1ccc(NC(=O)CCc2nc(-c3ccccc3Cl)no2)cc1 | 81 | i | i | i
O=C(COc1ccc(Cl)cc1)NCCSCc1cccc(Cl)c1 | 83 | i | i | i
Cc1onc(-c2ccccc2Cl)c1C(=O)Nc1nnc(-c2ccc(Cl)cc2Cl)s1 | 78 | i | i | i
CCOC(=O)N1CCN(S(=O)(=O)c2ccc3[nH]c(=O)oc3c2)CC1 | i | i | i | i
O=C(COc1ccc(Br)cc1Cl)NC1CCCCC1 | 71 | i | i | i
CCCCc1ccc(NC(=O)CN(C)CC(=O)Nc2ccccc2Cl)cc1 | nt | i | i | 18
Cc1nc(N(C)C)c2sc(=S)n(C)c2n1 | i | i | i | i
O=C(CN1C(=O)NC2(CCCC2)C1=O)OCc1cccc(Br)c1 | nt | i | i | i
O=C(CCS(=O)(=O)c1ccccc1)NC12CC3CC(CC(C3)C1)C2 | 74 | i | i | i
O=C(/C(=C/c1ccccc1)c1ccccc1)N1CCCCC1 | 86.9 | i | i | i
CC(=O)Nc1ccc(N=Cc2c(O)c3ccccc3oc2=O)cc1 | nt | i | i | i
Cc1cccc(NC(=O)c2cc([N+](=O)[O-])ccc2NC2CCCCC2)c1 | 72.9 | i | i | i
CCN(CCNC(=O)C1CCN(Cc2nc(-c3ccc(Cl)cc3)oc2C)CC1)c1ccccc1 | 85.0 | i | i | i
N=Nc1c(O)n(CC(=O)Nc2ccccc2)c2ccccc12 | nt | i | i | i
C/C(=N\NC(=S)NC1CCCCC1)c1c(F)cccc1F | 80 | i | i | i
CC1CCN(S(=O)(=O)c2cccc(C(=O)NCc3ccco3)c2)CC1 | i | i | i | i
CC(OC(=O)C1COc2ccccc2O1)C(=O)N(C)c1ccccc1 (stereo not drawn) | i | i | i | i
CC1CCN(S(=O)(=O)c2cccc(C(=O)NCc3cccs3)c2)CC1 | 73.2 | i | i | i
SMILES | CHOP inhibitor | UPR CHOP act | XBP1 UPR activ | Bfl-1 A1 inh
CCCCCCCCOC(=O)c1ccc(N)cc1 | 76 | i | i | i
COc1ccc(CCC(=O)N2CCCC(Nc3ccc(OC)cc3)C2)cc1 (stereo not drawn) | nt | i | i | i
COC1CCCCC1NS(=O)(=O)c1ccccc1 (stereo not drawn) | i | i | i | i
Cc1ccc(N2CC(C(=O)Nc3ccc4c(c3)OCCO4)CC2=O)cc1C (stereo not drawn) | nt | i | i | i
CN(C)c1nc(C=C(C#N)C#N)c(Cl)n1-c1ccc(F)cc1 | 96 | nt | nt | nt
Cc1nc2ccc(Br)cn2c(=O)c1Cl | i | i | i | i
COc1cccc(-c2cc(C(=O)N3N=C(C)CC3(O)C(F)F)c3ccccc3n2)c1 (stereo not drawn) | i | i | i | i
COC(=O)N/N=C/c1cc(Cl)cc(Cl)c1OCc1ccccc1 | 74.5 | i | i | i
CC(CCc1ccccc1)NC(=O)COC(=O)c1ccc([N+](=O)[O-])cc1 (stereo not drawn) | nt | i | i | i
CC(=O)Nc1ccc(S(=O)(=O)N2CCc3ccccc3C2CC(=O)O)cc1 (stereo not drawn) | nt | i | i | i
Cc1cc(NC(=O)C2CC(c3cccc(Br)c3)=NO2)no1 (stereo not drawn) | 73 | i | i | i
CC(C)C(=O)Nc1cccc(NC(=S)NC(=O)c2ccc([N+](=O)[O-])cc2)c1 | i | i | i | i
CON/C=C(\C=Nc1ccccc1)c1ncc(C(F)(F)F)cc1Cl | 89 | i | i | i
Cc1ccc(NC(=O)N2CCc3ccccc3C2)cc1C | nt | i | i | i
CCOC(=O)N1CCN(C(=O)C2CCN(S(=O)(=O)c3ccc(F)cc3)CC2)CC1 | i | i | i | i
COCCN1CN=C(Nc2nc3ccccc3o2)NC1 | i | i | i | i
COc1cccc(S(=O)(=O)Nc2cccnc2)c1 | i | i | i | i
Cc1cccc(CSCCNC(=O)COc2ccc(Cl)cc2)c1 | 87 | i | i | i
COc1ccc(C2/C=C\CN(C(=O)Nc3ccccc3)CC(=O)N2Cc2ccc(F)cc2)cc1 (stereo not drawn) | i | i | i | i
CCOc1ccc(S(=O)(=O)NCCCN2CCOCC2)c2ccccc12 | i | i | i | i
CCc1ccc(NC(=O)c2ccc(F)c(S(=O)(=O)N(CC)c3ccccc3)c2)cc1 | 77 | i | i | i
Cc1ccc(C)c(NS(=O)(=O)c2ccc(NC(=O)CSc3ccc(Cl)cc3)cc2)c1 | 94 | i | i | i
N#Cc1ncc(Cc2ccccc2)nc1C#N | nt | 60 | i | i
CCCc1nc2c(nnn2Cc2ccccc2F)c(=O)[nH]1 | i | i | i | i
O=C(Nc1ccc(N2CCOCC2)cc1)Nc1ccc(Cl)c(Cl)c1 | 79 | i | i | i
SMILES | CHOP inhibitor | UPR CHOP act | XBP1 UPR activ | Bfl-1 A1 inh
Fc1ccccc1COc1cccc(/C=N/n2cnnc2)c1 | 72 | i | i | i
CN(C)c1ccc(N2CN=C3SCC(=O)N3C2)cc1 | i | i | i | i
Cc1cccc(OCCn2nc(C(=O)O)c3ccccc3c2=O)c1 | 85 | i | i | i
COc1ccc(C2CC(c3ccc(Br)cc3)Nc3nc(N)nn32)cc1 (stereo not drawn) | i | i | i | i
Cc1ccc(N(CC#N)C(=O)CS(=O)(=O)c2cccc([N+](=O)[O-])c2)cc1 | nt | i | i | i
COc1ccc(/C=N/NC(=O)C2c3ccccc3-c3ccccc32)cc1 | 80 | i | i | i
CC(C)(C)C(=O)Nc1cccc(-c2nnc(-c3cccc(NC(=O)C(C)(C)C)c3)o2)c1 | i | i | i | i
CC1CCCN(c2ncnc3c2cnn3-c2ccc(Cl)cc2)C1 (stereo not drawn) | 76 | i | i | i
CCOC(=O)c1c(C(F)(F)C(F)(F)C(F)(F)C(F)(F)F)n[nH]c1C | 82 | i | i | i
CC1(C)Cc2cccc(OCC(=O)Nc3cc(C(F)(F)F)ccc3N3CCOCC3)c2O1 | i | i | i | i
CCC(C)C(Nc1ccc(C(=O)OC)cc1[N+](=O)[O-])C(=O)OC (stereo not drawn) | 89 | i | i | i
COc1ccc(NS(=O)(=O)c2cn(C)cn2)cc1OC | nt | i | i | i
